Assay results reported in ChEMBL document CHEMBL4814013, “Scaffold repurposing of fendiline: Identification of potent KRAS plasma membrane localization inhibitors” (Eur J Med Chem, 2021).
Active and inactive are the calls of the source. The calls are words filed in the database; no cut-off is given here.

Assays:
[1] = test system: Caenorhabditis elegans; test: In vivo inhibition of KRAS signaling in Caenorhabditis elegans lin-1 L1 harboring let60 […] mutant assessed as reduction in multi-vulva phenotype measured after 4 to 5 days culturing in buffer containing Escherichia coli OP50 by DIC/Nomarski microscopic analysis; assay type: functional, organism-based; conditions: dose 0.1-30 µM, time 4-5 day
Procedure, shortened: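 let-60 (n1046) or lin-1 L1 larvae cultured in M9 buffer with E. coli OP50 plus DMSO vehicle or compound at 0.1, 0.3, 1, 3, 10 or 30 µM. After 4–5 days, adults were scored for multi-vulva by DIC/Nomarski microscopy.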

[2] = test system: MIA PaCa-2; test: Antitumor activity human MIA PaCa-2 cells harboring KRAS mutation xenografted in nu/nu mouse assessed as induction of apoptosis by measuring increase in cleaved caspase 3 level in tumor at 1 to 5 mg/kg, ip administered once daily for 5 days with 2 days break by immunohistochemistry; assay type: functional, organism-based; conditions: dose 1-5 mg/kg, time 5.0 day
Procedure, shortened: (§1)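 Paraffin tumor sections of 4–5 µm were deparaffinized and given heat antigen retrieval in 10 mM sodium citrate. Endogenous peroxidase was quenched and sections blocked in 2.5% normal goat serum. Primary antibody (pERK or cleaved caspase 3) applied overnight at 4 °C, biotinylated secondary 1:250 for 45 min at rt, then ABC reagent 30 min and DAB development. Rabbit IgG served as control.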

[3] = test system: KLE; test: Antiproliferative activity against human KLE cells expressing wild type KRAS assessed as reduction in cell growth upto 30 uM incubated for 72 hrs by CyQuant proliferation assay; assay type: functional, cell-based; conditions: dose microM <=30, time 72.0 hrs
Procedure, shortened: (§2)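 Cells seeded in 96-well plates; after 24 h fresh growth medium with 0.1% DMSO vehicle or drug added (highest dose 30 µM for cancer lines), grown 72 h at 37 °C, 5% CO2. Live cell number measured by CyQUANT fluorescence. IC50 from three independent experiments. MEFs were isogenic lines carrying oncogenic BRAF or KRAS.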

[4] = test system: MDCK; test: Inhibition of ASM in dog MDCK cells co-expressing recombinant full length GFP-tagged LactC2 and mCherry-CAAX assessed as reduction in plasma membrane localization of LactC2 incubated for 48 hrs by confocal microscopic analysis; assay type: cell membranes; conditions: Canis lupus familiaris
Procedure, shortened: (§3)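 MDCK cells stably co-expressing mGFP-KRAS G12V or mGFP-LactC2 with mCherry-CAAX (HRAS 179–189 C181S/C184S) grown on coverslips in DMEM/10% FBS. Treated 48 h with 0.1% DMSO or graded drug, fixed in 4% paraformaldehyde, then quantitative confocal imaging. Mislocalization scored as the Manders fraction of mCherry-CAAX co-localizing with the GFP probe. IC50 and Emax from three independent experiments.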

[5] = test system: MDCK; test: Inhibition of ASM in dog MDCK cells co-expressing recombinant full length mGFP-tagged KRAS G12V mutant and mCherry-CAAX assessed as reduction in plasma membrane localization of KRAS mutant incubated for 48 hrs by confocal microscopic analysis relative to control; assay type: cell membranes; conditions: Canis lupus familiaris; procedure, shortened: as §3
[6] = test system: MEF; test: Cytotoxicity against mouse MEF cells expressing BRAF V600E mutant and wild type KRAS assessed as reduction in cell growth incubated for 72 hrs by CyQuant proliferation assay; assay type: functional, cell-based; procedure, shortened: as §2
[7] = test system: MDCK; test: Reduction in expression of human GFP-tagged ASM transfected in dog MDCK cells at 5 uM incubated for 48 hrs by western blot analysis; assay type: functional, cell-based; conditions: Canis lupus familiaris
Procedure, shortened: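 SMPD1-GFP-expressing MDCK cells treated 48 h with 5 µM compound, washed in cold PBS and lysed in Tris pH 7.5 buffer with NaF, EGTA, DTT, vanadate, 1% NP40 and protease inhibitors. 20 µg of protein resolved by SDS-PAGE and immunoblotted. Signals detected by enhanced chemiluminescence and quantified by densitometry.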

[8] = test system: NCI-H522; test: Antiproliferative activity against human NCI-H522 cells expressing wild type KRAS assessed as reduction in cell growth incubated for 72 hrs by CyQuant proliferation assay; assay type: functional, cell-based; conditions: NCI-H522, 72 h; procedure, shortened: as §2
[9] = test system: Mus musculus; test: In vivo inhibition of KRAS signaling in nu/nu mouse xenografted with human MIA PaCa-2 cells harboring KRAS mutation assessed as decrease in ERK phosphorylation in tumor at 1 to 5 mg/kg, ip administered once daily for 5 days with 2 days break by immunohistochemistry; assay type: functional, organism-based; conditions: dose 1-5 mg/kg, time 5.0 day; procedure, shortened: as §1
[10] = Inhibition of ASM in dog MDCK cells co-expressing recombinant full length mGFP-tagged KRAS G12V mutant and mCherry-CAAX assessed as reduction in plasma membrane localization of KRAS mutant incubated for 48 hrs by confocal microscopic analysis; assay type: cell membranes, Canis lupus familiaris; procedure, shortened: as §3
[11] = Antiproliferative activity against human MPANC96 cells expressing KRAS mutant assessed as reduction in cell growth incubated for 72 hrs by CyQuant proliferation assay; assay type: functional, cell-based; conditions: MPANC96, 72 h; procedure, shortened: as §2
[12] = test system: Mus musculus; test: In vivo inhibition of ASM in nu/nu mouse xenografted with human MIA PaCa-2 cells harboring KRAS mutation assessed as increase in SM accumulation in tumor at 12.5 mg/kg, ip administered once daily for 5 days with 2 days break by GFP-lysenin staining based confocal laser microscopy; assay type: functional, organism-based; conditions: time 5.0 day
Procedure, shortened: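 Sections of MiaPaCa-2 xenograft tumors from i.p.-treated nu/nu mice (12.5 mg/kg) stained with GFP-tagged lysenin to detect sphingomyelin.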

[13] = biological target: T1, Sphingomyelin phosphodiesterase (Homo sapiens) (UniProt P17405); test: Inhibition of human GFP-tagged ASM expressed in dog MDCK cells using sphingomyelin as substrate at 5 uM incubated for 48 hrs by Amplex Red dye based fluorescence analysis; assay type: cell-based
T1 sequence (whole entry): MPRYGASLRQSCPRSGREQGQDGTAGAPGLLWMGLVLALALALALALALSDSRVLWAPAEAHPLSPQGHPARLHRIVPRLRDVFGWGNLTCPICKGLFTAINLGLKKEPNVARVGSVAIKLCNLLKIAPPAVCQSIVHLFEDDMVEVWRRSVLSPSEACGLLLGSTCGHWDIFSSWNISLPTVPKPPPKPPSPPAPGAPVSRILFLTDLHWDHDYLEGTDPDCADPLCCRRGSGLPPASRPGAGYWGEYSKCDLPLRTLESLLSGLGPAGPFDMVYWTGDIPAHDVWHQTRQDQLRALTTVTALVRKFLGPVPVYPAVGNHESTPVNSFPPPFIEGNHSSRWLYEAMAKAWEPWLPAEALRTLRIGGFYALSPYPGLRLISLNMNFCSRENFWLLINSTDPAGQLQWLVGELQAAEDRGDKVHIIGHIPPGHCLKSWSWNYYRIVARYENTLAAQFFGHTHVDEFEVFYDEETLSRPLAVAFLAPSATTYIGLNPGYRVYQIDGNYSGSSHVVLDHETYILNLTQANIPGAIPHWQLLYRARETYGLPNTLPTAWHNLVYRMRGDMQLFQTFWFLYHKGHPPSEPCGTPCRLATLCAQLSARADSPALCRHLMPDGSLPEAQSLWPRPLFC
Procedure, shortened: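 MDCK cells stably expressing human SMPD1-GFP treated 48 h at 5 µM. Whole-cell lysate, made without DTT, mixed with 50 mM sodium acetate pH 5.0 plus sphingomyelin and held 1 h at 37 °C. pH then raised to 7.4 with Amplex Red mix (100 µM Amplex Red, 2 U/mL HRP, 0.2 U/mL choline oxidase, 8 U/mL alkaline phosphatase, 100 mM Tris pH 8.0), 60 min at 37 °C. Fluorescence read at Ex 540/Em 590 nm. Controls: 0.1 U/mL SMase (positive), buffer alone (negative).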

| SMILES | inhibition [1] | Activity [2] | Activity [3] | inhibition [4] | Emax [5] | IC50 [6] | inhibition [7] | IC50 [8] | inhibition [9] | IC50 [10] | IC50 [11] | inhibition [12] | inhibition [13] |
| --- | --- | --- | --- | --- | --- | --- | --- | --- | --- | --- | --- | --- | --- |
| COc1ccc([C@@H](C)N(CC=C(c2ccccc2)c2ccccc2)CCCN2CCN(C)CC2)cc1 | Dose-Dependent Effect | Active | inactive | Active | 0.81 | 7.9 µM | inactive | 23.5 µM | Active | 20 nM | 4.2 µM | inactive | Active |
| COc1ccc([C@@H](C)N(CC=C(c2ccccc2)c2ccccc2)CCN2CCCC2)cc1 | Dose-Dependent Effect | Active | inactive | Active | 0.85 | 8.5 µM | Active | 27.3 µM | Active | 300 nM | 3.8 µM | Active | Active |
